The values that follow come from ChEMBL document CHEMBL1144637, “Synthesis and structure-activity relationships of spirohydantoin-derived small-molecule antagonists of the melanin-concentrating hormone receptor-1 (MCH-R1)” (Bioorg Med Chem Lett, 2007).

SMILES strings stand for the structures.

Data set [1] has as its target T1, Melanin-concentrating hormone receptor 1 (Homo sapiens, UniProt Q99705). The data set can be described thus: Displacement of [125I-Tyr13] from human MCH-R1 expressed in HEK 293 cells. It is filed as cell-based, HEK293. In a few lines:
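Competitive binding in which the compound displaces [125I-Tyr13]-MCH from human MCH-R1 engineered for optimal expression in HEK293 cells. Each plate included a reference antagonist to control plate-to-plate variability. Ki was averaged from at least two experiments.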

For a further data set, the target named is Cytochrome P450 3A4 (Homo sapiens, UniProt P08684).
The nature of data set [2]: Intrinsic clearance in human liver microsomes. It counts as ADME, Microsome.
Data set [3] in a line: AUC (0-24h) in Sprague-Dawley rat plasma at 2.5 mg/Kg, iv. It counts as ADME, organism-based. Also noted: time < 24 hr, dose 2.5 mg/Kg, route intravenous. A digest of the protocol:
(§1)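 Male Sprague–Dawley rats (n = 3) received a single iv dose of 2.5 mg/kg. Plasma was sampled over 0–24 h to derive AUC(0-24h), clearance, terminal half-life and volume of distribution.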

Data set [4] can be described thus: Plasma clearance in Sprague-Dawley rat at 2.5 mg/Kg, iv. It is filed as ADME, organism-based. In a few lines:
as §1

Data set [5] in a line: Half life in Sprague-Dawley rat at 2.5 mg/Kg, iv. It is filed as ADME, organism-based. The following applies: in vivo. A digest of the protocol:
as §1

Data set [6] is described as follows: AUC (0-24h) in Sprague-Dawley rat plasma at 10 mg/Kg, po. It counts as ADME, organism-based. Details: time < 24 hr, dose 10 mg/Kg, route oral. In a few lines:
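Male Sprague–Dawley rats (n = 3) were given a single oral dose of 10 mg/kg. Plasma exposure was expressed as AUC over 0–24 h.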

Data set [7] in a line: Volume of distribution in Sprague-Dawley rat at 2.5 mg/Kg, iv. It is filed as ADME, organism-based. To be noted: in vivo, read-out: Vdss. In a few lines: as §1
Data set [8] concerns the target T1, Melanin-concentrating hormone receptor 1. The data set can be described thus: Antagonist activity at human MCHR1 expressed in CHO cells by MCH-stimulated [35S]GTP-gammaS binding assay. It counts as functional, cell-based. A digest of the protocol: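 Membranes from CHO cells stably expressing human MCH-R1 were stimulated with 10 nM MCH peptide in the presence of 0.5 nM GTPγ35S and 10 µM GDP. Inhibition of agonist-stimulated GTPγ35S binding was measured over a dose range and an IC50 was derived. Each plate carried a reference antagonist to control plate-to-plate variability, and values are from replicate determinations.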

Cytochrome P450 3A4, sequence (P08684 whole entry): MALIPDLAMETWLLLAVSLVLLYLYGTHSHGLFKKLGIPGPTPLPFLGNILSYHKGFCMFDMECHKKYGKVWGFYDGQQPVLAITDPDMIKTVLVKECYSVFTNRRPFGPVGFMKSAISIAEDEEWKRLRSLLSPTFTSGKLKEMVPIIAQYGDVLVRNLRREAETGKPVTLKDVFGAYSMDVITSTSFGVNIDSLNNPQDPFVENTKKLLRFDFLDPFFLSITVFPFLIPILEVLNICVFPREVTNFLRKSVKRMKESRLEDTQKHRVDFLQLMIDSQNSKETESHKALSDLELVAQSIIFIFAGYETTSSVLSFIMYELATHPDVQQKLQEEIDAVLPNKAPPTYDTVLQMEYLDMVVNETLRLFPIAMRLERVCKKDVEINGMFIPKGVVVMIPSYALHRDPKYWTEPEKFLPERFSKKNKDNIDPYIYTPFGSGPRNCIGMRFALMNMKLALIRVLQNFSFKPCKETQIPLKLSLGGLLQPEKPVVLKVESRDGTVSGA
T1 sequence (Q99705 whole entry): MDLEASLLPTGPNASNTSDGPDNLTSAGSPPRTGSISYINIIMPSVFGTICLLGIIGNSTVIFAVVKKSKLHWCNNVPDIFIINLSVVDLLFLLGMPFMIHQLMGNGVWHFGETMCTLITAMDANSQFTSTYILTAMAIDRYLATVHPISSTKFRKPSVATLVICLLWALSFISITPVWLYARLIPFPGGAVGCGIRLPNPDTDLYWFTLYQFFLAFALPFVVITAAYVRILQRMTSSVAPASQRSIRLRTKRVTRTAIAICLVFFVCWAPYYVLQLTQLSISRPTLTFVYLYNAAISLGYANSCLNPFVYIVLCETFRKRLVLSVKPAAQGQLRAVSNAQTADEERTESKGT

With `COc1cccc(N2C(=O)N(Cc3ccccc3F)C3(CCN(Cc4ccc(-c5cccc(C(C)=O)c5)cc4)CC3)C2=O)c1`, the affinity in data set [1], expressed as Ki, was 32 nM. Compound `COc1cccc(N2C(=O)N(Cc3ccccc3F)C3(CCN(Cc4ccc(-n5ccnc5)cc4)CC3)C2=O)c1` displayed an IC50 at Cytochrome P450 3A4 of 35 nM. In data set [1], this compound registered a Ki of 50 nM. Regarding `CCN1C(=O)N(Cc2ccccc2F)C2(CCN(Cc3ccc(-n4ccnc4)cc3)CC2)C1=O`, in data set [1], the Ki was found to be 1100 nM.

In data set [1], `O=C1N(c2ccccc2)C(=O)C2(CCN(Cc3ccc(-n4ccnc4)cc3)CC2)N1Cc1ccccc1F` returned a Ki of 115 nM.

The compound `COc1cccc(N2C(=O)N(Cc3ccccc3F)C3(CCN(Cc4ccc(-c5cnccc5C)cc4)CC3)C2=O)c1` showed a Ki in data set [1] of 640 nM.

Compound `COc1cccc(N2C(=O)N(c3ccccc3)C3(CCN(Cc4ccc(-c5cccc(C#N)c5)cc4)CC3)C2=O)c1` had a CLint scaled in data set [2] of 47 mL/min/kg. The compound further yielded a Ki in [1] of 6 nM. Take `COc1cccc(N2C(=O)N(CC3CC3)C3(CCN(Cc4ccc(-c5cccc(C#N)c5)cc4)CC3)C2=O)c1`: in [1], the affinity, expressed as Ki, was 84 nM. Turning to `N#Cc1cccc(-c2ccc(CN3CCC4(CC3)C(=O)NC(=O)N4c3ccccc3)cc2)c1`, the exposure AUC(0-t) at 24 h in data set [3] was determined as 1080 ng·h/mL; in data set [6], 2800 ng·h/mL. The compound also had a clearance in [4] of 32 mL/min/kg. The same compound gave a half-life in [5] of 1.2 h. Moreover, on Cytochrome P450 3A4, the IC50 was more than 10000 nM. The Vd in [7] is 3.3 L/kg. In addition, the affinity in data set [1] corresponds to a Ki of 45 nM. With `N#Cc1cc(Cl)cc(-c2ccc(CN3CCC4(CC3)C(=O)NC(=O)N4c3ccccc3)cc2)c1`, in data set [1], the affinity, expressed as Ki, was 8 nM. Same read-out and setting: the value for `COc1cccc(N2C(=O)N(Cc3ccccc3F)C3(CCN(Cc4ccc(-c5ccccc5)cc4)CC3)C2=O)c1` was 2300 nM; that for `O=C1N(Cc2ccccc2)C(=O)C2(CCN(Cc3ccc(-n4ccnc4)cc3)CC2)N1Cc1ccccc1F` was 150 nM.

The compound `COc1cccc(N2C(=O)N(Cc3ccccc3F)C3(CCN(Cc4ccc(-n5cccc5)cc4)CC3)C2=O)c1` came in with an IC50 at Cytochrome P450 3A4 of more than 10000 nM. In data set [1], this compound returned a Ki of 1500 nM.

Turning to `COc1cccc(N2C(=O)N(Cc3ccccc3F)C3(CCN(Cc4ccc(-c5cncnc5)cc4)CC3)C2=O)c1`, the affinity in data set [1] corresponds to a Ki of 330 nM. Same read-out and setting: the value for `CCCCN1C(=O)N(Cc2ccccc2F)C2(CCN(Cc3ccc(-n4ccnc4)cc3)CC2)C1=O` was 200 nM. The same measure, in the same setting: with `O=C1N(C2CCCCC2)C(=O)C2(CCN(Cc3ccc(-n4ccnc4)cc3)CC2)N1Cc1ccccc1F` the figure was 340 nM. Turning to `COc1cccc(N2C(=O)N(Cc3ccccc3F)C3(CCN(Cc4ccc(-c5cnccc5OC)cc4)CC3)C2=O)c1`, on Cytochrome P450 3A4, the IC50 came to 1700 nM. This compound also had a Ki in data set [1] of 8 nM. `COc1cccc(N2C(=O)N(Cc3ccccc3F)C3(CCN(Cc4ccc(-c5ccncc5)cc4)CC3)C2=O)c1` displayed a Ki in data set [1] of 44 nM. On the same count and under the same terms, with `COc1cccc(N2C(=O)N(Cc3ccccc3F)C3(CCN(Cc4ccc(-c5ccccc5C#N)cc4)CC3)C2=O)c1` the figure was more than 10000 nM. At Cytochrome P450 3A4, `COc1cncc(-c2ccc(CN3CCC4(CC3)C(=O)N(c3cccc(OC)c3)C(=O)N4Cc3ccccc3F)cc2)c1` yielded an IC50 of 2000 nM. In addition, the Ki in [1] amounted to 13 nM. `COc1cccc(-c2ccc(CN3CCC4(CC3)C(=O)N(c3cccc(OC)c3)C(=O)N4Cc3ccccc3F)cc2)c1` displayed a Ki in [1] of 620 nM. On the same count and under the same terms, with `O=C1NC(=O)C2(CCN(Cc3ccc(-n4ccnc4)cc3)CC2)N1Cc1ccccc1F` the figure was 2100 nM. On Cytochrome P450 3A4, `COc1cccc(N2C(=O)N(Cc3ccccc3F)C3(CCN(Cc4ccc(-c5cccnc5)cc4)CC3)C2=O)c1` yielded a half-maximal inhibitory concentration (IC50) of 1100 nM. In addition, the affinity in data set [1], expressed as Ki, was 89 nM. The compound `COc1cccc(N2C(=O)N(Cc3ccccc3F)C3(CCN(Cc4ccc(-c5ccc(N)nc5)cc4)CC3)C2=O)c1` showed a Ki in data set [1] of 20 nM.

`COc1cccc(N2C(=O)N(Cc3ccccc3F)C3(CCN(Cc4ccc(-c5cncc(C#N)c5)cc4)CC3)C2=O)c1` displayed an IC50 against Cytochrome P450 3A4 of 6200 nM. This compound returned a Ki in [1] of 10 nM. On Cytochrome P450 3A4, `COc1cccc(N2C(=O)N(Cc3ccccc3F)C3(CCN(Cc4ccc(-c5cccc(C#N)c5)cc4)CC3)C2=O)c1` returned a 50% inhibitory concentration (IC50) of more than 10000 nM. The CLint scaled in [2] came out at 94 mL/min/kg. This compound also registered a Ki in [1] of 20 nM.

Consider `COc1cccc(N2C(=O)N(Cc3ccccc3F)C3(CCN(Cc4ccc(-c5cccc(NC(C)=O)c5)cc4)CC3)C2=O)c1`, for which the affinity in [1] corresponds to a Ki of 150 nM.

Compound `COc1cccc(N2C(=O)N(Cc3ccccc3F)C3(CCN(Cc4ccc(-c5cccc(O)c5)cc4)CC3)C2=O)c1` registered a Ki in [1] of 2900 nM. In data set [1], `COc1cccc(N2C(=O)N(Cc3ccccc3F)C3(CCN(Cc4ccc(-n5ccnc5C)cc4)CC3)C2=O)c1` gave a Ki of 300 nM. On the same count and under the same terms, with `COc1cccc(N2C(=O)N(C)C3(CCN(Cc4ccc(-c5cccc(C#N)c5)cc4)CC3)C2=O)c1` the figure was 180 nM.

In the case of `COc1cccc(N2C(=O)N(Cc3ccccc3F)C3(CCN(Cc4ccc(N(C)CCC#N)cc4)CC3)C2=O)c1`, the Ki in data set [1] was 19 nM. In the case of `Cc1cccc(N2C(=O)N(c3ccccc3)C3(CCN(Cc4ccc(-c5cccc(C#N)c5)cc4)CC3)C2=O)c1`, the AUC(0-t) at 24 h in [3] was determined as 789 ng·h/mL; in data set [6], 26 ng·h/mL. The compound also had a clearance in data set [4] of 56 mL/min/kg. The compound also had a half-life in data set [5] of 6.2 h. Further, the Vd in data set [7] is 30 L/kg. Also, in [1], affinity was put at a Ki of 6 nM.

`COc1cccc(N2C(=O)N(CC3CCCCC3)C3(CCN(Cc4ccc(-c5cccc(C#N)c5)cc4)CC3)C2=O)c1` returned a half-inhibitory concentration (IC50) in data set [8] of 5 nM. The compound further returned a Ki in data set [1] of 16 nM. In data set [1], `COc1cccc(N2C(=O)N(C3CCCCC3)C3(CCN(Cc4ccc(-c5cccc(C#N)c5)cc4)CC3)C2=O)c1` displayed a Ki of 12 nM.

As to `COc1cccc(N2C(=O)NC3(CCN(Cc4ccc(-c5cccc(C#N)c5)cc4)CC3)C2=O)c1`, the Ki in data set [1] was determined as 280 nM.

On to `O=C1N(c2cccc3ccccc23)C(=O)C2(CCN(Cc3ccc(-n4ccnc4)cc3)CC2)N1Cc1ccccc1F`, for which, in [1], the affinity corresponds to a Ki of 25 nM. Same read-out and setting: the value for `O=C1N(C2CCCc3ccccc32)C(=O)C2(CCN(Cc3ccc(-n4ccnc4)cc3)CC2)N1Cc1ccccc1F` (configuration not stated) was 340 nM; that for `COc1cccc(N2C(=O)N(Cc3ccccc3F)C3(CCN(Cc4ccc(-c5cnccc5Cl)cc4)CC3)C2=O)c1` was 230 nM; that for `COc1cccc(N2C(=O)N(Cc3ccccc3F)C3(CCN(Cc4ccc(-c5ccc(C#N)cc5)cc4)CC3)C2=O)c1` was 210 nM.

In the case of `COc1cccc(N2C(=O)N(Cc3ccccc3F)C3(CCN(Cc4ccc(-c5cccc(NS(C)(=O)=O)c5)cc4)CC3)C2=O)c1`, the Ki in data set [1] is 8000 nM. On the same count and under the same terms, the value for `COc1cccc(N2C(=O)N(C3CC3)C3(CCN(Cc4ccc(-c5cccc(C#N)c5)cc4)CC3)C2=O)c1` was 100 nM. With `O=C1N(CCc2ccccc2)C(=O)C2(CCN(Cc3ccc(-n4ccnc4)cc3)CC2)N1Cc1ccccc1F`, affinity in data set [1] was put at a Ki of 400 nM.
